Measured values pooled from the literature.
Compare with care: the assays were run in different laboratories.

| test system | setting | quantity | result | Compound |
| --- | --- | --- | --- | --- |
| male CD-1 mouse, plasma | oral, 150 mg/kg | AUC(0-inf) | 527000 ng·h/mL | CCc1cc(C(=O)NC)c2nccc(N3CCc4c(cc(Cn5ccnc5)cc4-c4cn(C)nc4C(F)(F)F)C3=O)c2c1 |
| male C57BL/6 mouse, serum | oral, 10 mg/kg | AUC | 57 µM·h | CC(C)(O)c1cn(-c2ccc(-c3cccc(S(C)(=O)=O)c3)cc2)c(C(C)(C)c2ccccc2Cl)n1 |
| male CD-1 mouse, plasma | intravenous, 3 mg/kg | AUC(0-inf) | 3330 ng·h/mL | CCc1cc(OC)c2nccc(N3CCc4c(cc(Cn5ccnc5)cc4-c4cn(C)nc4C(F)(F)F)C3=O)c2c1 |
| male C57BL/6 mouse, plasma | intraperitoneal, 5 mg/kg, single dose | AUC(0-inf) | 6180 ng·h/mL | CC(C)(C)c1ccc(O)c(CN(Cc2cc(C(C)(C)C)ccc2O)C2CCC(NC(N)=O)CC2)c1 (stereo not drawn) |
| mouse, plasma | oral, 2 mg/kg | AUC | 0.78 µM·h | CC1(C)c2nc(-c3ccc(F)cc3)c(Nc3ccc(F)cc3)n2CCN1C(=O)CN |
| CD-1 mouse, plasma | oral, 10 mg/kg | AUC | 741 ng·h/mL | OC[C@H]1O[C@@H](c2ccc(Cl)c(Cc3ccc(O[C@H]4CCOC4)cc3)c2)[C@H](O)[C@@H](O)[C@@H]1O |
| male C57BL/6 mouse, plasma | intraperitoneal, 30 mg/kg | AUC | 1000 ng·h/mL | CNC(=O)[C@H](Cc1c[nH]cn1)NC(=O)CN(CCCc1ccccc1)CC(=O)OC |
| male BALB/c mouse, plasma | oral, 500 mg/kg | AUC | 3400 ng·h/mL | NC[C@@H]1O[C@H](O[C@H]2[C@@H](O)[C@H](O[C@@H]3[C@@H](O)[C@H](N)C[C@H](N)[C@H]3O[C@H]3O[C@H](CO)[C@@H](O)[C@H](O)[C@H]3N)O[C@@H]2CO)[C@H](N)[C@@H](O)[C@@H]1O |
| male CD-1 mouse, plasma | subcutaneous, 5 mg/kg, single dose | AUC | 517 ng·h/mL | CC(C)Oc1c(NC(=O)c2ccc(NC(=O)[C@H](CC(N)=O)NC(=O)c3ccc(NC(=O)c4ccc(C#N)cc4)cc3)cc2)ccc(C(=O)Nc2ccc(C(=O)O)cc2)c1O |
| male BALB/c mouse, plasma | intravenous, 5 mg/kg | AUC(0-inf) | 126000 ng·h/mL | CC[C@H](C)[C@@H]1NC(=O)[C@@](C)(NC(=O)[C@H](CCCNC(=N)N)NC(=O)[C@H](CC(C)C)NC(=O)[C@@H](NC(=O)[C@H](CCC(N)=O)NC(=O)[C@H](CC(C)C)NC(C)=O)[C@@H](C)O)CCCC=CCCC[C@@](C)(C(=O)N[C@@H](CC(C)C)C(=O)N[C@@H](Cc2ccc3ccccc3c2)C(N)=O)NC(=O)[C@H](CCCNC(=N)N)NC(=O)[C@H](CCC(N)=O)NC1=O |
| male C57BL/6 mouse, serum | oral, 10 mg/kg | AUC | 13 µM·h | CC(C)(O)c1cn(-c2ccc(-c3ccc(CO)c(S(C)(=O)=O)c3)cc2)c(Cc2ccccc2Cl)n1 |
| male C57BL/6 mouse, plasma | intraperitoneal, 30 mg/kg | AUC | 3600 ng·h/mL | CNC(=O)[C@H](Cc1c[nH]cn1)NC(=O)CN(CCCc1ccccc1)CC(=O)O |
